Tests used:
Homo sapiens [1] = experiment: Non-renal clearance in healthy human at 500 mg, iv; assay type: ADME, organism-based; conditions: in vivo
Summary of the method: (§1)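 Healthy volunteers (n = 12) got a single 1-h 500-mg IV infusion. Plasma was sampled predose and at 0.25–12 h and assayed by LC-MS/MS (LLOQ 0.1 μg/ml). Noncompartmental analysis gave CL = dose/AUC0-∞ and CL_R = 0–12 h urinary amount/AUC0-12. Nonrenal CL = CL − CL_R. Values are means ± SD.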

[2] = (§2) Clearance in healthy human at 500 mg, iv; assay type: ADME, organism-based; conditions: in vivo, 500 mg; summary of the method: as §1
Homo sapiens [3] = experiment: as §2; assay type: ADME, organism-based; conditions: in vivo; summary of the method: as §1
Homo sapiens [4] = experiment: Toxicity in healthy human assessed as pancreatitis at 500 mg, iv after 2 days; assay type: organism-based; conditions: in vivo, 48 h
Homo sapiens [5] = experiment: Non-renal clearance in end stage renal disease patient undergoing 12 hours continuous venovenous hemofiltration at 500 mg, iv; assay type: ADME, organism-based; conditions: in vivo
Summary of the method: (§3)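 For dialysis-dependent subjects on CVVH or CVVHDF after a 1-h 500-mg IV infusion, nonrenal CL = CL − (CL_R + CL_CRRT). CL_CRRT was the UF (or UF/dialysate) flow rate for each collection interval × the average sieving (or saturation) coefficient, where each coefficient is the fluid/plasma concentration ratio from paired samples at 1.25–12 h. Values are means ± SD.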

[6] = AUC (0 to infinity) in end stage renal disease patient undergoing 12 hours continuous venovenous hemodiafiltration at 500 mg, iv; assay type: ADME, organism-based; design: dose 500 mg, route intravenous, time infinity; conditions: human, plasma
[7] = (§4) Clearance in end stage renal disease patient undergoing 12 hours continuous venovenous hemofiltration at 500 mg, iv; assay type: ADME, organism-based; conditions: human, in vivo, 500 mg
Homo sapiens [8] = experiment: as §4; assay type: ADME, organism-based; conditions: in vivo, 12 h
Homo sapiens [9] = experiment: Non-renal clearance in end stage renal disease patient undergoing 12 hours continuous venovenous hemodiafiltration at 500 mg, iv; assay type: ADME, organism-based; conditions: in vivo; summary of the method: as §3
[10] = (§5) Clearance in end stage renal disease patient undergoing 12 hours continuous venovenous hemodiafiltration at 500 mg, iv; assay type: ADME, organism-based; conditions: human, in vivo, 500 mg
Homo sapiens [11] = experiment: as §5; assay type: ADME, organism-based; conditions: in vivo, 12 h
[12] = Terminal half life in end stage renal disease patient undergoing 12 hours continuous venovenous hemofiltration at 500 mg, iv; assay type: ADME, organism-based; conditions: human, in vivo, read-out: beta t1/2 (converted)
Summary of the method: (§6)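 Prefilter plasma was taken up to 12 h and measured by LC-MS/MS. Terminal λz came from log-linear regression over 1.5–12 h, and t1/2 = 0.693/λz (noncompartmental).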

[13] = Terminal half life in end stage renal disease patient undergoing 12 hours continuous venovenous hemodiafiltration at 500 mg, iv; assay type: ADME, organism-based; conditions: human, in vivo, read-out: beta t1/2 (converted); summary of the method: as §6
[14] = AUC (0 to infinity) in end stage renal disease patient undergoing 12 hours continuous venovenous hemofiltration at 500 mg, iv; assay type: ADME, organism-based; design: dose 500 mg, time infinity, route intravenous; conditions: human, plasma
[15] = Renal clearance in healthy human at 500 mg, iv; assay type: ADME, organism-based, Kidney; conditions: in vivo, read-out: CL_renal (converted); summary of the method: as §1
Homo sapiens [16] = experiment: Toxicity in healthy human assessed as pancreatitis at 500 mg, iv after 1 day; assay type: organism-based; conditions: in vivo, 24 h

Row | CL (Homo sapiens [1]) [L/h] | clearance [2] [mL/min] | CL (Homo sapiens [3]) [L/h] | CL (Homo sapiens [5]) [L/h] | AUC(0-inf) [6] [µg·h/mL] | clearance [7] [mL/min] | CL (Homo sapiens [8]) [L/h] | CL (Homo sapiens [9]) [L/h] | clearance [10] [mL/min] | CL (Homo sapiens [11]) [L/h] | half-life [12] [h] | half-life [13] [h] | AUC(0-inf) [14] [µg·h/mL] | CL renal [15] [mL/min] | SMILES | Activity (Homo sapiens [4]) | Activity (Homo sapiens [16])
1 | 14.2 |  |  |  |  |  |  |  |  |  |  |  |  |  | C[C@@H](O)[C@@H](C(=O)O)[C@@H]1NC(C(=O)O)=C(S[C@@H]2CN[C@H](CNS(N)(=O)=O)C2)[C@@H]1C |  | 
2 | 6.73 | 265 | 15.9 | 3.58 | 87.5 | 82.4 | 4.94 | 4.22 | 98.2 | 5.98 | 4.24 | 3.87 | 114 | 153 | C[C@@H](O)[C@H]1C(=O)N2C(C(=O)O)=C(S[C@@H]3CN[C@H](CNS(N)(=O)=O)C3)[C@H](C)[C@H]12 [DORIPENEM] | Non-toxic | Toxic

— ChEMBL document CHEMBL1687854 (Antimicrob Agents Chemother, 2011)
